pIC50: −log10 of the molar value. Calls of active or inactive are those of the source. No cut-off for these calls is given here.
Columns and labels:
[1] = Metabolic stability in Sprague-Dawley rat liver microsomes assessed as compound remaining at 90 mins in presence of NADPH regenerating system by HPLC method; format: ADME; conditions: read-out: Stability
Outline: (§1)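 Test compound incubated with rat liver microsomes at 37 ℃ in buffer containing an NADPH regenerating system for the stated time. Remaining parent compound was quantified by HPLC.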

[2] = Selectivity ratio of IC50 for human MCF10A cells to IC50 for human A549 cells; format: ADME, cell-based; conditions: MCF10A cells versus A549 cells, read-out: Ratio IC50
Outline: (§2)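 Selectivity ratio = IC50 in normal cells / IC50 in A549; IC50 values mean ± SE from dose-response curves of at least three independent experiments. HUVECs kept quiescent in endothelial cell medium with 0.5% fetal calf serum, no growth factor.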

Tubulin = Tubulin (Sus scrofa, UniProt P02554+P02550); assay: Inhibition of porcine brain tubulin polymerization measured every 60 secs for 60 mins by DAPI staining-based fluorescence assay
A549 [3] = assay: Induction of apoptosis in human A549 cells assessed as late apoptotic cells at 1 nM after 48 hrs by annexin V-FITC/propidium iodide staining-based flow cytometric method (reference value: 0.01%); format: functional
A549 [4] = assay: Induction of apoptosis in human A549 cells assessed as late apoptotic cells at 10 nM after 48 hrs by annexin V-FITC/propidium iodide staining-based flow cytometric method (reference value: 0.01%); format: functional
A549 [5] = assay: Induction of apoptosis in human A549 cells assessed as early apoptotic cells at 10 nM after 24 hrs by annexin V-FITC/propidium iodide staining-based flow cytometric method (reference value: 1.07%); format: functional
A549 [6] = assay: Induction of apoptosis in human A549 cells assessed as viable cells at 3 nM after 24 hrs by annexin V-FITC/propidium iodide staining-based flow cytometric method (reference value: 98.9%); format: functional; conditions: A549, 24 h, read-out: Activity
Outline: (§3)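 A549 cells exposed 24 h or 48 h at indicated concentrations, then trypsinized, harvested and stained with Annexin V-FITC and PI; flow cytometry quadrants scored as necrotic (upper left), late apoptotic (upper right), live (bottom left) and early apoptotic (bottom right). Five independent experiments, representative shown.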

[7] = Selectivity ratio of IC50 for HLF to IC50 for human A549 cells; format: ADME, cell-based; conditions: HLF versus A549 cells, read-out: Ratio IC50; outline: as §2
A549 [8] = assay: Induction of apoptosis in human A549 cells assessed as viable cells at 1 nM after 24 hrs by annexin V-FITC/propidium iodide staining-based flow cytometric method (reference value: 98.9%); format: functional; conditions: A549, 24 h, read-out: Activity; outline: as §3
[9] = Cytotoxicity against human Bel7402 cells assessed as cell viability after 48 hrs by MTT assay; format: functional, cell-based; conditions: Bel-7402, 48 h
Outline: (§4)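 Cancer cell lines treated with compound for 48 h, and viability read by MTT assay. IC50 given as mean ± SD from at least three independent experiments.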

A549 [10] = assay: Disruption of mitochondrial membrane potential in human A549 cells at 1 to 10 nM after 24 hrs by JC1/Hoechst 33342 staining-based laser scanning confocal microscopy; format: functional, cell-based
Outline: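 After 24 h compound treatment, A549 cells were incubated with JC-1 for 30 min and visualized by laser scanning confocal microscopy.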

[11] = Metabolic stability in Sprague-Dawley rat liver microsomes assessed as compound remaining at 60 mins in presence of NADPH regenerating system by HPLC method; format: ADME; conditions: read-out: Stability; outline: as §1
A549 [12] = assay: Induction of apoptosis in human A549 cells assessed as early apoptotic cells at 3 nM after 48 hrs by annexin V-FITC/propidium iodide staining-based flow cytometric method (reference value: 1.95%); format: functional
A549 [13] = assay: Induction of apoptosis in human A549 cells assessed as late apoptotic cells at 10 nM after 24 hrs by annexin V-FITC/propidium iodide staining-based flow cytometric method (reference value: 0.01%); format: functional
[14] = Cytotoxicity against human A2780/TAX cells assessed as growth inhibition after 48 hrs by MTT assay; format: functional, cell-based
Outline: (§5)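 Drug-resistant lines were tested by a 48 h MTT viability assay. IC50 was derived from dose-response curves and reported as mean ± SE of at least three independent experiments.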

A549 [15] = assay: Induction of apoptosis in human A549 cells assessed as early apoptotic cells at 3 nM after 24 hrs by annexin V-FITC/propidium iodide staining-based flow cytometric method (reference value: 1.07%); format: functional
[16] = Selectivity ratio of IC50 for quiescent HUVEC to IC50 for human A549 cells; format: ADME, cell-based; conditions: quiescent HUVEC versus A549 cells, read-out: Ratio IC50; outline: as §2
A549 [17] = assay: Disruption of mitochondrial membrane potential in human A549 cells assessed as red fluorescence intensity at 10 nM after 24 hrs by JC1 staining-based flow cytometric method (reference value: 99.2%); format: functional
A549 [18] = assay: Disruption of mitochondrial membrane potential in human A549 cells assessed as red fluorescence intensity at 3 nM after 24 hrs by JC1 staining-based flow cytometric method (reference value: 99.2%); format: functional
A549 [19] = assay: Disruption of microtubule network in human A549 cells assessed as multipolarization of spindle at 10 nM after 24 hrs by Hoechst 33342 staining-based laser scanning confocal microscopic analysis; format: cell-based
Outline: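 A549 cells plated in confocal dishes and incubated with compound for 24 h. Cells were then fixed and stained, and microtubule and spindle organization was imaged by laser confocal microscopy. Experiments done five times; representative results shown.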

A549 [20] = assay: Induction of apoptosis in human A549 cells assessed as late apoptotic cells at 3 nM after 48 hrs by annexin V-FITC/propidium iodide staining-based flow cytometric method (reference value: 0.01%); format: functional
[21] = Selectivity ratio of IC50 for human BJ cells to IC50 for human A549 cells; format: ADME, cell-based; conditions: BJ cells versus A549 cells, read-out: Ratio IC50; outline: as §2
[22] = Cytotoxicity against human A549/CDDP cells assessed as growth inhibition after 48 hrs by MTT assay; format: functional, cell-based; conditions: A549, 48 h; outline: as §5
A549 [23] = assay: Disruption of mitochondrial membrane potential in human A549 cells assessed as green fluorescence intensity at 3 nM after 24 hrs by JC1 staining-based flow cytometric method (reference value: 0.02%); format: functional
[24] = Cytotoxicity against HLF assessed as growth inhibition after 48 hrs by MTT assay; conditions: Homo sapiens
Outline: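 Non-tumorigenic cells given 48 h compound exposure, and viability read by MTT. IC50 is mean ± SE from dose-response curves of at least three independent experiments. HUVECs were kept quiescent in endothelial cell medium with 0.5% fetal calf serum and no growth factor.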

Mus musculus = assay: Toxicity in BALB/c nude mouse xenografted with human A549 cells assessed as loss of body weight at 30 mg/kg, ip administered every other day for 1 month measured every other day post dose relative to vehicle-treated control; format: organism-based; conditions: in vivo
A549 [25] = assay: Induction of apoptosis in human A549 cells assessed as late apoptotic cells at 3 nM after 24 hrs by annexin V-FITC/propidium iodide staining-based flow cytometric method (reference value: 0.01%); format: functional
A549 [26] = assay: Induction of apoptosis in human A549 cells assessed as necrotic cells at 10 nM after 24 hrs by annexin V-FITC/propidium iodide staining-based flow cytometric method (reference value: 0.03%); format: functional
[27] = Cytotoxicity against human HCT8 cells assessed as cell viability after 48 hrs by MTT assay; format: functional, cell-based; conditions: HCT-8, 48 h; outline: as §4
MCF7 = assay: Cytotoxicity against human MCF7 cells assessed as cell viability after 48 hrs by MTT assay; format: functional, cell-based; conditions: MCF7, 48 h; outline: as §4

For COc1ccc2c(/C=C(\C)C(=O)c3cc(OC)c(OC)c(OC)c3)c[nH]c2c1, the remaining at 1.5 h [1] was 73.7%, the selectivity ratio [2] was 891 and the IC50 (Tubulin) was 2680 nM. It also gave an Activity (A549 [3]) of 14.6%, an Activity (A549 [4]) of 70.2% and an Activity (A549 [5]) of 25.27%. The viability at 0.003 µM (A549 [6]) was 69.7%, the selectivity ratio [7] was 1890 and the viability at 0.001 µM (A549 [8]) was 83.7%. For the same compound, the pIC50 [9] was 8.05, the Activity (A549 [10]) was “Active” and the remaining at 1 h [11] was 80.5%. The Activity (A549 [12]) was 26.8%, the Activity (A549 [13]) was 12.41% and the pIC50 [14] was 6.91. For the same compound, the Activity (A549 [15]) was 28.6%, the selectivity ratio [16] was 54.3 and the Activity (A549 [17]) was 40.7%. The Activity (A549 [18]) was 53.9%, the Activity (A549 [19]) was “Active” and the Activity (A549 [20]) was 33.4%. For the same compound, the selectivity ratio [21] was 2970, the pIC50 [22] was 8.40 and the Activity (A549 [23]) was 43.8%. For the same compound, the pIC50 [24] was 5.25, the Activity (Mus musculus) was “Non-toxic” and the Activity (A549 [25]) was 3.56%. The Activity (A549 [26]) was 2.94%, the pIC50 [27] was 8.22 and the pIC50 (MCF7) was 8.22.

Reference: ChEMBL document CHEMBL3817728, “Synthesis, Evaluation, and Mechanism Study of Novel Indole-Chalcone Derivatives Exerting Effective Antitumor Activity Through Microtubule Destabilization in Vitro and in Vivo” (J Med Chem, 2016)
